These results are taken from ChEMBL document CHEMBL3525985, “Regiospecificity and stereospecificity of human UDP-glucuronosyltransferases in the glucuronidation of estriol, 16-epiestriol, 17-epiestriol, and 13-epiestradiol” (Drug Metab Dispos, 2013).

Type in all cases: ADME
Common to all, as to conditions: recombinant enzyme

The target of data set [1] is T1, UDP-glucuronosyltransferase 1A1 (Homo sapiens, UniProt P22309).
T1 sequence (P22309 whole entry): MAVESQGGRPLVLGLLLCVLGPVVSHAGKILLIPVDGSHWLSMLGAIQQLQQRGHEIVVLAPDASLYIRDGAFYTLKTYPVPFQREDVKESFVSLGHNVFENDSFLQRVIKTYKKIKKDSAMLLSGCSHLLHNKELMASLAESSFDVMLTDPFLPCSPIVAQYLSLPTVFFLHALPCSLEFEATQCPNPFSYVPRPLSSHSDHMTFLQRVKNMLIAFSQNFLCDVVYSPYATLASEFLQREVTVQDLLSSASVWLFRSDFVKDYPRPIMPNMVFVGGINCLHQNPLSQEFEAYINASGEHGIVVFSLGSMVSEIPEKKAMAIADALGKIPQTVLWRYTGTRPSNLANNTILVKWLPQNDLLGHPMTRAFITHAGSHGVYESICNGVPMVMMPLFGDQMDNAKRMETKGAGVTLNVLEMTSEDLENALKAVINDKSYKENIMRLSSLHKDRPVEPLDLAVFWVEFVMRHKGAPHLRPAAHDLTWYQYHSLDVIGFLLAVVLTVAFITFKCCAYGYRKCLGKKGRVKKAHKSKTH
The experiment in a line: Drug metabolism assessed as recombinant human C-terminal His-tagged UGT1A1-mediated estriol-3-glucuronide formation at 200 uM after 15 to 60 mins by HPLC analysis in presence of UDPGA. The essentials:
(§1)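 Screening at a single substrate concentration of 200 μM, in triplicate. The reaction used 5 or 50 µg of UGT-enriched insect cell membranes in 50 mM phosphate pH 7.4 with 10 mM MgCl₂ and 5 mM UDPGA, 10% final DMSO. Incubation was 15–60 min at 37°C. Perchloric acid stopped the reaction and supernatants were analysed by HPLC. Controls lacked UDPGA. Rates were normalized to relative UGT expression level.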

The target in data set [2] is T2, UDP-glucuronosyltransferase 1A8 (Homo sapiens, UniProt Q9HAW9).
T2 sequence (Q9HAW9 whole entry): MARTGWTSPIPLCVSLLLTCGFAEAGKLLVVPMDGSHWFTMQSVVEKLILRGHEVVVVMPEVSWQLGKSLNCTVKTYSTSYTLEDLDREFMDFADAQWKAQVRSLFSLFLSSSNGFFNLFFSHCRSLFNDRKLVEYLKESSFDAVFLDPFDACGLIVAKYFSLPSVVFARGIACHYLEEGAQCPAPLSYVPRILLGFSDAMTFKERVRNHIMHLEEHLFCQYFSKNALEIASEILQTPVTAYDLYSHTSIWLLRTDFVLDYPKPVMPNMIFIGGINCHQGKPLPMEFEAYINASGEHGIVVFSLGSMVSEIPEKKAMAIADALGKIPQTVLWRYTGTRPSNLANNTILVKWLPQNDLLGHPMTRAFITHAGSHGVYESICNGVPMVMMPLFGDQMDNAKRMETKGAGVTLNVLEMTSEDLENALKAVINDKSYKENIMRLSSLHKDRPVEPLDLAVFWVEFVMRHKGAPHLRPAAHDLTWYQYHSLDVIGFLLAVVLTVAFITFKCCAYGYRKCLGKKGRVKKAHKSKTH
Kind of data set: Drug metabolism assessed as recombinant human C-terminal His-tagged UGT1A8-mediated estriol-3-glucuronide formation at 200 uM after 15 to 60 mins by HPLC analysis in presence of UDPGA. In a few lines:
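Screen at 200 µM substrate (DMSO, 10% final) with 5 or 50 µg UGT-enriched insect-cell membranes in 50 mM phosphate pH 7.4, 10 mM MgCl2, 5 mM UDPGA; 37°C, 15–60 min. Stopped with perchloric acid, then iced and centrifuged; glucuronides resolved by HPLC. Triplicates with no-UDPGA controls; ≤10% substrate consumed; rates normalized to relative UGT expression (UGT1A7 15.5, UGT1A8 1.4; UGT1A3 = 1.0).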

Data set [3] concerns the target T3, UDP-glucuronosyltransferase 1A4 (Homo sapiens, UniProt P22310).
T3 sequence (P22310 whole entry): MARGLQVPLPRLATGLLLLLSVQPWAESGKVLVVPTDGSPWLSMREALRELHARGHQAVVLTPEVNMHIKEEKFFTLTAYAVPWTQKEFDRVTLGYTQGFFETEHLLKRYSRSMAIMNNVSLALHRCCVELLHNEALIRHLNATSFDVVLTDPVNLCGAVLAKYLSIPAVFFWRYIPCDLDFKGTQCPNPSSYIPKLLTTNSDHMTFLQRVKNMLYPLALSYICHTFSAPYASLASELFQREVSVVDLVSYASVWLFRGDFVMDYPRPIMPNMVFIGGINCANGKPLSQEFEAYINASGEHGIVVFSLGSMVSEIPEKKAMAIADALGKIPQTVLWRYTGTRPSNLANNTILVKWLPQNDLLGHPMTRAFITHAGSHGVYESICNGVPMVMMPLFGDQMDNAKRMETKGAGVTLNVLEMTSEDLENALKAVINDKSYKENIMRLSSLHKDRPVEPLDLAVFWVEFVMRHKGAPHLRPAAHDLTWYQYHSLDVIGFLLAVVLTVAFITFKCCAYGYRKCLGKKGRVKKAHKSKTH
Kind of data set: Drug metabolism assessed as recombinant human C-terminal His-tagged UGT1A4-mediated 17-epiestriol-16-glucuronide formation at 200 uM after 15 to 60 mins by HPLC analysis in presence of UDPGA. In a few lines:
as §1

The target of data set [4] is T4, UDP-glucuronosyltransferase 1A10 (Homo sapiens, UniProt Q9HAW8).
T4 sequence (Q9HAW8 whole entry): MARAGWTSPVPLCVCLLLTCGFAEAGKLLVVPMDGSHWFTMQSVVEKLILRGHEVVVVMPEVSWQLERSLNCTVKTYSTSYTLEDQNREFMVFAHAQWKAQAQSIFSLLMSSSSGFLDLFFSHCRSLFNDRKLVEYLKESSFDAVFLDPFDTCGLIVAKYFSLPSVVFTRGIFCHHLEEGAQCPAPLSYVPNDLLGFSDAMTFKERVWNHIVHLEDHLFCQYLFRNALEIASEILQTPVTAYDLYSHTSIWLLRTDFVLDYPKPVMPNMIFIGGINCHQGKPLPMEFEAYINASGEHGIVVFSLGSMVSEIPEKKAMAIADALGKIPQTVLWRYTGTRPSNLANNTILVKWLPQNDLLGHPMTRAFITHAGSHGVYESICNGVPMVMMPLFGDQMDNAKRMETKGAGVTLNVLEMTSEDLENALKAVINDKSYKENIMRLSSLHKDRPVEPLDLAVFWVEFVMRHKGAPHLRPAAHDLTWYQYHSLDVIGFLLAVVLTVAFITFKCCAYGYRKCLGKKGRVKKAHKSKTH
The experiment in a line: Drug metabolism assessed as recombinant human C-terminal His-tagged UGT1A10-mediated 17-epiestriol-3-glucuronide formation at 200 uM after 15 to 60 mins by HPLC analysis in presence of UDPGA. The essentials:
as §1

In data set [5] the target is T3, UDP-glucuronosyltransferase 1A4. The experiment in a line: Drug metabolism assessed as recombinant human C-terminal His-tagged UGT1A4-mediated estradiol-17-glucuronide formation at 200 uM after 15 to 60 mins by HPLC analysis in presence of UDPGA. In a few lines:
as §1

With `C[C@]12CC[C@@H]3c4ccc(O)cc4CC[C@H]3[C@@H]1C[C@@H](O)[C@@H]2O` [ESTRIOL], the Drug metabolism entry in data set [1] and in data set [2] was “metabolite_detected” each time.

Turning to `C[C@]12CC[C@@H]3c4ccc(O)cc4CC[C@H]3[C@@H]1C[C@@H](O)[C@H]2O`, the Drug metabolism entry in data set [3] and in data set [4] was “metabolite_detected” throughout.

In the case of `C[C@]12CC[C@@H]3c4ccc(O)cc4CC[C@H]3[C@@H]1CC[C@@H]2O` [ESTRADIOL], the Drug metabolism entry in data set [5] is “metabolite_detected”.
